Experimental data reported in ChEMBL document CHEMBL1148785, “Second generation tetrahydroquinoline-based protein farnesyltransferase inhibitors as antimalarials” (J Med Chem, 2007).

How the values were obtained:
Plasmodium falciparum [1] = experiment: Antimalarial activity against Plasmodium falciparum 3D7; format: functional; conditions: read-out: ED50 (the source's name)
In short: (§1)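 Asynchronous culture in type A+ erythrocytes at 0.5% parasitemia and 0.5% hematocrit, grown in RPMI-1640 with 20% heat-inactivated human A+ plasma. Compound was serially diluted from a top final 5 µM, with DMSO vehicle as 100% growth. Plates ran 48 h at 37 °C under 5% CO2/5% O2/90% N2, then [3H]-hypoxanthine (0.3 µCi) for 24 h. Filter-harvested counts were corrected for the uninfected-RBC background. ED50 by linear regression; duplicates averaged.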

Plasmodium falciparum [2] = experiment: Antimalarial activity against Plasmodium falciparum K1; format: functional; conditions: read-out: ED50 (the source's name); in short: as §1
[3] = Inhibition of Plasmodium falciparum protein farnesyltransferase by scintillation proximity assay
Plasmodium falciparum [4] = experiment: Inhibition of Plasmodium falciparum protein farnesyltransferase at 50 nM by scintillation proximity assay
Plasmodium falciparum [5] = experiment: Inhibition of Plasmodium falciparum protein farnesyltransferase at 5 nM by scintillation proximity assay
Plasmodium falciparum [6] = experiment: Inhibition of Plasmodium falciparum protein farnesyltransferase at 0.5 nM by scintillation proximity assay

Compound: Cn1cnc(S(=O)(=O)N(CCCCC(=O)NCCN)C2Cc3cc(C#N)ccc3N(Cc3cncn3C)C2)c1 (configuration not stated)
- EC50 (Plasmodium falciparum [1]; Plasmodium falciparum, 3D7): 250 nM
- EC50 (Plasmodium falciparum [2]; Plasmodium falciparum, K1): 130 nM
- IC50 [3]: 0.9 nM

Compound: Cn1cnc(S(=O)(=O)N(Cc2ccsc2)C2Cc3cc(C#N)ccc3N(Cc3cncn3C)C2)c1 (configuration not stated)
- inhibition (Plasmodium falciparum [4]): 99%
- EC50 (Plasmodium falciparum [1]; Plasmodium falciparum, 3D7): 12 nM
- EC50 (Plasmodium falciparum [2]; Plasmodium falciparum, K1): 2 nM
- IC50 [3]: 0.4 nM

Compound: Cn1cncc1CN1CC(N(CC(=O)OC(C)(C)C)C(=O)c2ccccc2)Cc2cc(C#N)ccc21 (configuration not stated)
- EC50 (Plasmodium falciparum [1]; Plasmodium falciparum, 3D7): > 5000 nM
- EC50 (Plasmodium falciparum [2]; Plasmodium falciparum, K1): > 5000 nM
- IC50 [3]: > 50 nM

Compound: Cn1cncc1CN1CC(N(CC(=O)NC(C)(C)C)S(=O)(=O)c2c[nH]cn2)Cc2cc(C#N)ccc21 (configuration not stated)
- inhibition (Plasmodium falciparum [5]): 14%
- inhibition (Plasmodium falciparum [4]): 15%
- EC50 (Plasmodium falciparum [1]; Plasmodium falciparum, 3D7): > 5000 nM
- inhibition (Plasmodium falciparum [6]): 10%
- EC50 (Plasmodium falciparum [2]; Plasmodium falciparum, K1): > 5000 nM
- IC50 [3]: 800 nM

Compound: COC(=O)N1CCC(CN(C2Cc3cc(C#N)ccc3N(Cc3cncn3C)C2)S(=O)(=O)c2ccccn2)CC1 (configuration not stated)
- EC50 (Plasmodium falciparum [1]): 95 nM
- EC50 (Plasmodium falciparum [2]): 75 nM
- IC50 [3]: 2.7 nM

Compound: Cn1cncc1CN1CC(N(CC2CCN(C(=O)c3ccc(Cl)cc3)CC2)S(=O)(=O)c2ccccn2)Cc2cc(C#N)ccc21 (configuration not stated)
- inhibition (Plasmodium falciparum [5]): 0%
- inhibition (Plasmodium falciparum [4]): 26%
- EC50 (Plasmodium falciparum [1]; Plasmodium falciparum, 3D7): 460 nM
- inhibition (Plasmodium falciparum [6]): 7%
- EC50 (Plasmodium falciparum [2]; Plasmodium falciparum, K1): 1700 nM
- IC50 [3]: 900 nM

Compound: CC(=O)N1CCC(CN(C2Cc3cc(C#N)ccc3N(Cc3cncn3C)C2)S(=O)(=O)c2ccccn2)CC1 (configuration not stated)
- inhibition (Plasmodium falciparum [5]): 29%
- inhibition (Plasmodium falciparum [4]): 94%
- EC50 (Plasmodium falciparum [1]; Plasmodium falciparum, 3D7): 37 nM
- inhibition (Plasmodium falciparum [6]): 65%
- EC50 (Plasmodium falciparum [2]; Plasmodium falciparum, K1): 95 nM
- IC50 [3]: 2.4 nM

Compound: Cc1cc(C(=O)N(CC(=O)OC(C)(C)C)C2Cc3cc(C#N)ccc3N(Cc3cncn3C)C2)no1 (configuration not stated)
- EC50 (Plasmodium falciparum [1]; Plasmodium falciparum, 3D7): > 5000 nM
- EC50 (Plasmodium falciparum [2]; Plasmodium falciparum, K1): > 5000 nM
- IC50 [3]: > 50 nM

Compound: Cn1cnc(C(=O)N(CC(=O)OC(C)(C)C)C2Cc3cc(C#N)ccc3N(Cc3cncn3C)C2)c1 (configuration not stated)
- EC50 (Plasmodium falciparum [1]; Plasmodium falciparum, 3D7): > 5000 nM
- EC50 (Plasmodium falciparum [2]; Plasmodium falciparum, K1): > 5000 nM
- IC50 [3]: > 50 nM

Compound: CCN(CC)C(=O)c1ccc2c(c1)CC(N(CC(=O)NC(C)(C)C)S(=O)(=O)c1cn(C)cn1)CN2Cc1cncn1C (configuration not stated)
- inhibition (Plasmodium falciparum [5]): 23%
- inhibition (Plasmodium falciparum [4]): 73%
- EC50 (Plasmodium falciparum [1]; Plasmodium falciparum, 3D7): 2800 nM
- inhibition (Plasmodium falciparum [6]): 0%
- EC50 (Plasmodium falciparum [2]; Plasmodium falciparum, K1): 2600 nM

Compound: Cn1cncc1CN1CC(N(CCc2ccc(F)cc2)S(=O)(=O)c2ccccn2)Cc2cc(C#N)ccc21 (configuration not stated)
- inhibition (Plasmodium falciparum [5]): 71%
- inhibition (Plasmodium falciparum [4]): 96%
- EC50 (Plasmodium falciparum [1]; Plasmodium falciparum, 3D7): 200 nM
- inhibition (Plasmodium falciparum [6]): 9%
- EC50 (Plasmodium falciparum [2]; Plasmodium falciparum, K1): 650 nM

Compound: CC(=O)OCC(=O)N(Cc1ccccc1F)C1Cc2cc(C#N)ccc2N(Cc2cncn2C)C1 (configuration not stated)
- inhibition (Plasmodium falciparum [5]): 0%
- inhibition (Plasmodium falciparum [4]): 33%
- EC50 (Plasmodium falciparum [1]; Plasmodium falciparum, 3D7): 690 nM
- inhibition (Plasmodium falciparum [6]): 0%
- EC50 (Plasmodium falciparum [2]; Plasmodium falciparum, K1): 750 nM

Compound: Cn1cncc1CN1CC(N(CC2CCN(C(=O)OCc3ccccc3)CC2)S(=O)(=O)c2ccccn2)Cc2cc(C#N)ccc21 (configuration not stated)
- inhibition (Plasmodium falciparum [5]): 13%
- inhibition (Plasmodium falciparum [4]): 98%
- EC50 (Plasmodium falciparum [1]; Plasmodium falciparum, 3D7): 550 nM
- inhibition (Plasmodium falciparum [6]): 66%
- EC50 (Plasmodium falciparum [2]; Plasmodium falciparum, K1): 650 nM

Compound: Cn1cncc1CN1CC(N(CC2CCN(C(=O)N3CCCCC3)CC2)S(=O)(=O)c2ccccn2)Cc2cc(C#N)ccc21 (configuration not stated)
- inhibition (Plasmodium falciparum [5]): 14%
- inhibition (Plasmodium falciparum [4]): 94%
- EC50 (Plasmodium falciparum [1]; Plasmodium falciparum, 3D7): 140 nM
- inhibition (Plasmodium falciparum [6]): 62%
- EC50 (Plasmodium falciparum [2]; Plasmodium falciparum, K1): 200 nM

Compound: Cn1cnc(S(=O)(=O)N(CCc2ccccc2)C2Cc3cc(C#N)ccc3N(Cc3cncn3C)C2)c1 (configuration not stated)
- inhibition (Plasmodium falciparum [5]): 96%
- inhibition (Plasmodium falciparum [4]): 97%
- EC50 (Plasmodium falciparum [1]; Plasmodium falciparum, 3D7): 9 nM
- inhibition (Plasmodium falciparum [6]): 82%
- EC50 (Plasmodium falciparum [2]; Plasmodium falciparum, K1): 10 nM

Compound: Cn1cncc1CN1CC(N(CC2CCN(C(=O)Nc3ccc(Br)cc3)CC2)S(=O)(=O)c2ccccn2)Cc2cc(C#N)ccc21 (configuration not stated)
- inhibition (Plasmodium falciparum [5]): 0%
- inhibition (Plasmodium falciparum [4]): 38%
- EC50 (Plasmodium falciparum [1]; Plasmodium falciparum, 3D7): 3000 nM
- inhibition (Plasmodium falciparum [6]): 0%
- EC50 (Plasmodium falciparum [2]; Plasmodium falciparum, K1): 2800 nM

Compound: Cn1cnc(S(=O)(=O)N(CCOc2cccc3c2OCCO3)C2Cc3cc(C#N)ccc3N(Cc3cncn3C)C2)c1 (configuration not stated)
- inhibition (Plasmodium falciparum [5]): 91%
- inhibition (Plasmodium falciparum [4]): 99%
- EC50 (Plasmodium falciparum [1]; Plasmodium falciparum, 3D7): 355 nM
- inhibition (Plasmodium falciparum [6]): 12%
- EC50 (Plasmodium falciparum [2]; Plasmodium falciparum, K1): 350 nM

Compound: Cn1cnc(S(=O)(=O)N(Cc2ccc(-n3cccc3)cc2)C2Cc3cc(C#N)ccc3N(Cc3cncn3C)C2)c1 (configuration not stated)
- inhibition (Plasmodium falciparum [5]): 90%
- inhibition (Plasmodium falciparum [4]): 99%
- EC50 (Plasmodium falciparum [1]; Plasmodium falciparum, 3D7): 68 nM
- inhibition (Plasmodium falciparum [6]): 9%
- EC50 (Plasmodium falciparum [2]; Plasmodium falciparum, K1): 65 nM

Compound: CC(=O)N(Cc1ccccc1F)C1Cc2cc(C#N)ccc2N(Cc2cncn2C)C1 (configuration not stated)
- inhibition (Plasmodium falciparum [5]): 1%
- inhibition (Plasmodium falciparum [4]): 43%
- EC50 (Plasmodium falciparum [1]; Plasmodium falciparum, 3D7): 650 nM
- inhibition (Plasmodium falciparum [6]): 0%
- EC50 (Plasmodium falciparum [2]; Plasmodium falciparum, K1): 730 nM

Compound: Cn1cnc(S(=O)(=O)N(Cc2ccc(F)cc2)C2Cc3cc(C#N)ccc3N(Cc3cncn3C)C2)c1 (configuration not stated)
- inhibition (Plasmodium falciparum [5]): 93%
- inhibition (Plasmodium falciparum [4]): 99%
- EC50 (Plasmodium falciparum [1]; Plasmodium falciparum, 3D7): 40 nM
- inhibition (Plasmodium falciparum [6]): 50%
- EC50 (Plasmodium falciparum [2]; Plasmodium falciparum, K1): 100 nM

Compound: COC(=O)N1CCC(CN(C2Cc3cc(C#N)ccc3N(Cc3cncn3C)C2)S(=O)(=O)c2ccc(NC(C)=O)cc2)CC1 (configuration not stated)
- inhibition (Plasmodium falciparum [5]): 6%
- inhibition (Plasmodium falciparum [4]): 65%
- EC50 (Plasmodium falciparum [1]; Plasmodium falciparum, 3D7): 1800 nM
- inhibition (Plasmodium falciparum [6]): 0%
- EC50 (Plasmodium falciparum [2]; Plasmodium falciparum, K1): 2000 nM
